Measurements as given in the array DNA melting data of Ke et al. (doi:10.1101/2024.01.08.574731).

Assays:
[1] = folding enthalpy; higher = less favourable; fluorescence melt of hairpins on a sequencing array, two-state fit; settings: sodium 0.088 M
In short: (§1)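 On a sequenced MiSeq flow cell, library hairpins with annealed Cy3 and quencher oligos were imaged for Cy3 fluorescence in 2.5 °C steps up to 60 °C, in 50 mM Na-HEPES pH 8.0, 25 mM NaCl. Normalisation used pre-quench Cy3 and control constructs. Bootstrapped two-state fits gave melting temperature and folding enthalpy, combined by inverse variance across four replicates and with fitted temperatures raised by 9.35 °C to match UV melts.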

[2] = melting temperature; fluorescence melt of hairpins on a sequencing array, two-state fit, raised by 9.35 °C to match UV melts; settings: sodium 0.088 M
In short: as §1

Sequence | folding enthalpy [1] [kcal/mol] | Tm [2] [°C]
GCCGCTGGAAACGGTGGC (((.(.(....).).))) | -44.9 | 51.7
GCCGGAACGAAAGTTGGC (((..(((....)))))) | -24.3 | 47.4
GCCGGAGCGAAAGCTGGC (((..(((....)))))) | -21.6 | 55.4
GCCGGAGGAAACTCCAGC ((.((((....)))).)) | -23.8 | 40.9
GCCGGAGGAAACTTCGGC ((((.((....)).)))) | -38.6 | 56.3
GCCGGCGAAAGCCACGGC ((((((....)))..))) | -21.5 | 63.4
GCCGGCGAAAGCCTTGGC ((((((....)))..))) | -20.8 | 54.8
GCCGGCGGAAACGCCGAC (.(((((....))))).) | -10.3 | 59.4
GCCGGGCGAAAGCCAAGC ((..(((....)))..)) | -14.5 | 46.8
GCCGGGCGAAAGCCTAGC ((..(((....)))..)) | -13.6 | 44.1
GCCGGGGGAAACCCTGGC (((.(((....))).))) | -40.9 | 65.4
GCCGGGTCGAAAGACGGC (((..(((....)))))) | -31 | 54.9
GCCGGTCCGAAAGGAGGC (((..(((....)))))) | -21.9 | 48
GCCGGTGCGAAAGCAGGC (((..(((....)))))) | -17.1 | 56.8
GCCGGTGGAAACGTCGGC ((((..(....)..)))) | -42 | 52.3
GCCGTAGGAAACCACGGC (((((.(....).))))) | -34.2 | 54.4
GCCGTAGGAAACTACAGC ((.((((....)))).)) | -11.7 | 39.6
GCCGTCGAAAGACCCGGC ((((((....)))..))) | -18.3 | 47.9
GCCGTCGAAAGACCTGGC ((((((....)))..))) | -19.8 | 44.7
GCCGTCGAAAGACGAGGC ((((((....)))..))) | -17.8 | 55.5
GCCGTCGAAAGACTCGGC ((((((....)))..))) | -23.8 | 48.8
GCCGTCGAAAGACTTGGC ((((((....)))..))) | -17.2 | 50.5
GCCGTCGCGAAAGCGGGC (((..(((....)))))) | -17.9 | 54.5

Sequence | folding enthalpy [1] [kcal/mol] | Tm [2] [°C]
GCCGTGCGAAAGCAACGC ((..(((....)))..)) | -10.9 | 54.1
GCCGTGCGAAAGCACCGC ((.((((....)))).)) | -16 | 55.8
GCCGTGCGAAAGCACTGC ((.((((....)))).)) | -14.4 | 61.8
GCCGTGCGAAAGCCCCGC ((.(.((....)).).)) | -9.26 | 29.3
GCCGTGCGAAAGCGTGGC (((..((....))..))) | -37.1 | 63.4
GCCGTGCGAAAGCTCAGC ((.(.((....)).).)) | -15.4 | 40.4
GCCGTGCGAAAGCTCTGC ((.(.((....)).).)) | -12.2 | 37.7
GCCGTGGGAAACTACGGC (((((.(....).))))) | -42.8 | 61.1
GCCGTGTCGAAAGACGGC (((..(((....)))))) | -31.4 | 58.9
GCCGTTCGAAAGAAAGGC (((.(((....))).))) | -28.8 | 59.3
GCCGTTCGAAAGAATGGC (((.(((....))).))) | -40.1 | 62.6
GCCGTTGGAAACAATGGC (((.(((....))).))) | -36.6 | 55.8
GCCGTTTCGAAAGAAGGC (((..(((....)))))) | -22.4 | 44.3
GCCTAAACGAAAGTTGGC (((..(((....)))))) | -24.9 | 46.7
GCCTAAGCGAAAGCTGGC (((..(((....)))))) | -24.3 | 52.3
GCCTACGAAAGTAAAGGC ((((((....)))..))) | -41.2 | 50.2
GCCTACGAAAGTAATGGC ((((((....)))..))) | -24.8 | 45.3
GCCTACGAAAGTAGGGC ((((((....))).))) | -16.4 | 61.8
GCCTACGGAAACGCAAGC ((.(.((....)).).)) | -11.9 | 26.9
GCCTACGGAAACGTGGGC (((.(((....))).))) | -39.2 | 58.6
GCCTAGAAATAGGC (((((....))))) | -29.2 | 49.8
GCCTAGACGAAAGTCGGC (((..(((....)))))) | -21.6 | 53.3
GCCTAGCGAAAGCCCGGC (((..((....))..))) | -17.4 | 42.7

Sequence | folding enthalpy [1] [kcal/mol] | Tm [2] [°C]
GCCTAGGGAAACCTAAGC ((.((((....)))).)) | -14.7 | 31.6
GCCTAGGGAAACCTAGAC (.(((((....))))).) | -19.6 | 35.4
GCCTATCGAAAGATGGGC (((.(((....))).))) | -34.6 | 60.1
GCCTATGAAAATAGGC ((((((....)))))) | -34 | 58.9
GCCTATGGAAACATAGGC (((((((....))))))) | -33.8 | 66
GCCTCACCGAAAGGTGGC (((..(((....)))))) | -8.02 | 48.9
GCCTCAGCGAAAGCTGGC (((..(((....)))))) | -8.88 | 50.9
GCCTCAGGAAACCAAGGC ((((..(....)..)))) | -28.6 | 33.2
GCCTCAGGAAACCGAGGC (((((.(....).))))) | -45.1 | 53.5
GCCTCCCCGAAAGGGGGC (((..(((....)))))) | -9.45 | 52.5
GCCTCCCGAAAGGGCGGC (((.(((....))).))) | -34.4 | 61.3
GCCTCCGAAAGGAAGGC ((((((....))).))) | -31.9 | 62
GCCTCCGAAAGGACGGC ((((((....))).))) | -30.9 | 56.5
GCCTCCGAAAGGAGAGGC ((((((....)))..))) | -20.4 | 54.8
GCCTCCGAAAGGATGGGC ((((((....)))..))) | -41.9 | 50
GCCTCCGAAAGGATTGGC ((((((....)))..))) | -19.7 | 47.4
GCCTCCGGAAACGGAGAC (.(((((....))))).) | -15.8 | 47
GCCTCGCCGAAAGGCGGC (((..(((....)))))) | -5.04 | 55.4
GCCTCGCGAAAGCAAAGC ((.(.((....)).).)) | -9.86 | 28.4
GCCTCGCGAAAGCCAGGC ((((.((....)).)))) | -23.5 | 58.2
GCCTCGCGAAAGCCTGGC (((..((....))..))) | -22.9 | 46.5
GCCTCGCGAAAGCGCCGC ((..(((....)))..)) | -14.3 | 36.1
